Reference: ChEMBL document CHEMBL5376013, “Design, synthesis and biological evaluation of novel morpholinopyrimidine-5-carbonitrile derivatives as dual PI3K/mTOR inhibitors” (RSC Med Chem, 2024)

Tests used:
Assay type in all cases: functional
Conditions in all cases: read-out: GI
CAKI-1 = assay: Antitumor activity against human CAKI-1 cells assessed as growth inhibition at 10 uM relative to control
Procedure, shortened: (§1)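 After drug addition, plates were incubated 48 h at 37 °C under 5% CO2. Adherent cells were fixed with cold TCA (10% final, 60 min, 4 °C) and suspension cells with 16% final TCA. Staining used 0.4% SRB in 1% acetic acid, solubilized in 10 mM trizma, read at A515. Percent growth was calculated from time-zero, control and treated absorbances.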

HCC 2998 = assay: Antitumor activity against human HCC 2998 cells assessed as growth inhibition at 10 uM relative to control; procedure, shortened: as §1
HOP-62 = assay: Antitumor activity against human HOP-62 cells assessed as growth inhibition at 10 uM relative to control; procedure, shortened: as §1
SR = assay: Antitumor activity against human SR cells assessed as growth inhibition at 10 uM relative to control
Procedure, shortened: (§2)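 Drug exposure 48 h at 37 °C, 5% CO2. Adherent cells fixed with cold TCA (10% final), suspension cells with TCA (16% final). Stained with 0.4% SRB in 1% acetic acid, dissolved in 10 mM Tris, A515. Growth relative to time-zero and untreated control.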

SK-MEL-5 = assay: Antitumor activity against human SK-MEL-5 cells assessed as growth inhibition at 10 uM relative to control; procedure, shortened: as §2
786-0 = assay: Antitumor activity against human 786-0 cells assessed as growth inhibition at 10 uM relative to control; procedure, shortened: as §1
MDA-MB-231 = assay: Antitumor activity against human MDA-MB-231 cells assessed as growth inhibition at 10 uM relative to control; procedure, shortened: as §1
K562 = assay: Antitumor activity against human K562 cells assessed as growth inhibition at 10 uM relative to control; procedure, shortened: as §1
SK-OV-3 = assay: Antitumor activity against human SK-OV-3 cells assessed as growth inhibition at 10 uM relative to control; procedure, shortened: as §2
SNB-75 = assay: Antitumor activity against human SNB-75 cells assessed as growth inhibition at 10 uM relative to control; procedure, shortened: as §2
A498 = assay: Antitumor activity against human A498 cells assessed as growth inhibition at 10 uM relative to control; procedure, shortened: as §1
NCI-H322M = assay: Antitumor activity against human NCI-H322M cells assessed as growth inhibition at 10 uM relative to control; procedure, shortened: as §1
NCI-H226 = assay: Antitumor activity against human NCI-H226 cells assessed as growth inhibition at 10 uM relative to control; procedure, shortened: as §1
HCT-116 = assay: Antitumor activity against human HCT-116 cells assessed as growth inhibition at 10 uM relative to control; procedure, shortened: as §1
BT-549 = assay: Antitumor activity against human BT-549 cells assessed as growth inhibition at 10 uM relative to control; procedure, shortened: as §1
UACC-257 = assay: Antitumor activity against human UACC-257 cells assessed as growth inhibition at 10 uM relative to control; procedure, shortened: as §2
TK-10 = assay: Antitumor activity against human TK-10 cells assessed as growth inhibition at 10 uM relative to control; procedure, shortened: as §2
HL-60 = assay: Antitumor activity against human HL-60 cells assessed as growth inhibition at 10 uM relative to control; procedure, shortened: as §1
MDA-MB-435 = assay: Antitumor activity against human MDA-MB-435 cells assessed as growth inhibition at 10 uM relative to control; procedure, shortened: as §1
A549 = assay: Antitumor activity against human A549 cells assessed as growth inhibition at 10 uM relative to control; procedure, shortened: as §1
OVCAR-5 = assay: Antitumor activity against human OVCAR-5 cells assessed as growth inhibition at 10 uM relative to control; procedure, shortened: as §1
SF-268 = assay: Antitumor activity against human SF-268 cells assessed as growth inhibition at 10 uM relative to control; procedure, shortened: as §1
NCI-H522 = assay: Antitumor activity against human NCI-H522 cells assessed as growth inhibition at 10 uM relative to control; procedure, shortened: as §1
DU-145 = assay: Antitumor activity against human DU-145 cells assessed as growth inhibition at 10 uM relative to control; procedure, shortened: as §1
IGROV-1 = assay: Antitumor activity against human IGROV-1 cells assessed as growth inhibition at 10 uM relative to control; procedure, shortened: as §1
HCT-15 = assay: Antitumor activity against human HCT-15 cells assessed as growth inhibition at 10 uM relative to control; procedure, shortened: as §1
SK-MEL-2 = assay: Antitumor activity against human SK-MEL-2 cells assessed as growth inhibition at 10 uM relative to control; procedure, shortened: as §1
PC-3 = assay: Antitumor activity against human PC-3 cells assessed as growth inhibition at 10 uM relative to control; procedure, shortened: as §1
MOLT-4 = assay: Antitumor activity against human MOLT-4 cells assessed as growth inhibition at 10 uM relative to control; procedure, shortened: as §1
COLO 205 = assay: Antitumor activity against human COLO 205 cells assessed as growth inhibition at 10 uM relative to control; procedure, shortened: as §1
U-251 = assay: Antitumor activity against human U-251 cells assessed as growth inhibition at 10 uM relative to control; procedure, shortened: as §2
M14 = assay: Antitumor activity against human M14 cells assessed as growth inhibition at 10 uM relative to control; procedure, shortened: as §1
SF-539 = assay: Antitumor activity against human SF-539 cells assessed as growth inhibition at 10 uM relative to control; procedure, shortened: as §1
OVCAR-8 = assay: Antitumor activity against human OVCAR-8 cells assessed as growth inhibition at 10 uM relative to control; procedure, shortened: as §1
Hs-578T = assay: Antitumor activity against human Hs-578T cells assessed as growth inhibition at 10 uM relative to control; procedure, shortened: as §1
RXF 393 = assay: Antitumor activity against human RXF 393 cells assessed as growth inhibition at 10 uM relative to control; procedure, shortened: as §1
LOX IMVI = assay: Antitumor activity against human LOX IMVI cells assessed as growth inhibition at 10 uM relative to control; procedure, shortened: as §1
SNB-19 = assay: Antitumor activity against human SNB-19 cells assessed as growth inhibition at 10 uM relative to control; procedure, shortened: as §2
MCF7 = assay: Antitumor activity against human MCF7 cells assessed as growth inhibition at 10 uM relative to control; procedure, shortened: as §1
SF-295 = assay: Antitumor activity against human SF-295 cells assessed as growth inhibition at 10 uM relative to control; procedure, shortened: as §1
EKVX = assay: Antitumor activity against human EKVX cells assessed as growth inhibition at 10 uM relative to control; procedure, shortened: as §1
OVCAR-3 = assay: Antitumor activity against human OVCAR-3 cells assessed as growth inhibition at 10 uM relative to control; procedure, shortened: as §1
NCI-H23 = assay: Antitumor activity against human NCI-H23 cells assessed as growth inhibition at 10 uM relative to control; procedure, shortened: as §1
HOP-92 = assay: Antitumor activity against human HOP-92 cells assessed as growth inhibition at 10 uM relative to control; procedure, shortened: as §1
UO-31 = assay: Antitumor activity against human UO-31 cells assessed as growth inhibition at 10 uM relative to control; procedure, shortened: as §2
OVCAR-4 = assay: Antitumor activity against human OVCAR-4 cells assessed as growth inhibition at 10 uM relative to control; procedure, shortened: as §1

COc1cc(/C=N/Nc2nc(-c3ccc(Cl)cc3)c(C#N)c(N3CCOCC3)n2)cc(OC)c1OC
inhibition of growth at 10 µM (CAKI-1): < 1% | inhibition of growth at 10 µM (HCC 2998): < 1% | inhibition of growth at 10 µM (HOP-62): 10.2% | inhibition of growth at 10 µM (SR): 85.6% | inhibition of growth at 10 µM (SK-MEL-5): 71% | inhibition of growth at 10 µM (786-0): 28.3% | inhibition of growth at 10 µM (MDA-MB-231): 27.8% | inhibition of growth at 10 µM (K562): 51.2% | inhibition of growth at 10 µM (SK-OV-3): < 1% | inhibition of growth at 10 µM (SNB-75): 48.9% | inhibition of growth at 10 µM (A498): 33.7% | inhibition of growth at 10 µM (NCI-H322M): 16.4% | inhibition of growth at 10 µM (NCI-H226): 59.1% | inhibition of growth at 10 µM (HCT-116): 55.4% | inhibition of growth at 10 µM (BT-549): 45.7% | inhibition of growth at 10 µM (UACC-257): < 1% | inhibition of growth at 10 µM (TK-10): 15.7% | inhibition of growth at 10 µM (HL-60): 40.8% | inhibition of growth at 10 µM (MDA-MB-435): 20.1% | inhibition of growth at 10 µM (A549): 41.4% | inhibition of growth at 10 µM (OVCAR-5): 27.9% | inhibition of growth at 10 µM (SF-268): 17.6% | inhibition of growth at 10 µM (NCI-H522): 31.4% | inhibition of growth at 10 µM (DU-145): 32.2% | inhibition of growth at 10 µM (IGROV-1): 39.1% | inhibition of growth at 10 µM (HCT-15): 48% | inhibition of growth at 10 µM (SK-MEL-2): 20.4% | inhibition of growth at 10 µM (PC-3): 45.7% | inhibition of growth at 10 µM (MOLT-4): 65.9% | inhibition of growth at 10 µM (COLO 205): 46.6% | inhibition of growth at 10 µM (U-251): 43.6% | inhibition of growth at 10 µM (M14): 48.8% | inhibition of growth at 10 µM (SF-539): 35.5% | inhibition of growth at 10 µM (OVCAR-8): 46.6% | inhibition of growth at 10 µM (Hs-578T): 14.4% | inhibition of growth at 10 µM (RXF 393): 30.5% | inhibition of growth at 10 µM (LOX IMVI): 70% | inhibition of growth at 10 µM (SNB-19): 14.8% | inhibition of growth at 10 µM (MCF7): < 35.5% | inhibition of growth at 10 µM (SF-295): 13.8% | inhibition of growth at 10 µM (EKVX): 53.7% | inhibition of growth at 10 µM (OVCAR-3): 25.9% | inhibition of growth at 10 µM (NCI-H23): 13.3% | inhibition of growth at 10 µM (HOP-92): 59.1% | inhibition of growth at 10 µM (UO-31): 67% | inhibition of growth at 10 µM (OVCAR-4): 11.2%
